Source: PubChem BioAssay (several laboratories)
A selection: hits, their analogues and other compounds. The true share with any hit is near 4.5%.
PfM18AAP inh-1: PfM18AAP inhibitors, malaria aminopeptidase, primary screen, biochemical, QFRET, recombinant enzyme; H-Glu-NHMec fluorogenic cleavage; AID 1822, 2009; inhibition, % at 7.35 µM; 290,000 compounds, 1.2% hits;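 active means inhibition above the campaign mean inhibition over all tested compounds plus 3 SD, cut at about 28% in these data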
CHOP UPR activ: activators of apoptotic CHOP UPR arm, primary screen, cell-based, CHO-CHOP luciferase reporter, luminescence, uHTS; UPR activation; percent of tunicamycin response over DMSO baseline; AID 449763, 2010; activation, % at 10 µM; 330,000 compounds, 0.34% hits;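 active means at 10 µM dose, activation of 40% or more, normalized to positive control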
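Material: CHO-CHOP cells, stable luciferase reporter of PERK-eIF2a-CHOP signalling; quantity: 500 reporter cells seeded per well; buffer or medium: F12 medium containing 10% fetal bovine serum; compound: one dose, 10 µM in 0.5% DMSO; incubation: 6 h compound treatment, 37 °C; measured by: Steady-Glo luciferase luminescence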
XBP1 UPR activ: activators of adaptive XBP1 UPR arm, primary screen, cell-based, CHO-XBP1 luciferase reporter, luminescence, uHTS | IRE1-XBP1 UPR activation; percent of tunicamycin response, DMSO as zero | activation, % at 20 µM | 330,000 compounds, 0.33% hits;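 active means versus positive control, 20 µM dose yields 30% or more activation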
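Material: CHO-XBP1 cells stably carrying IRE1-XBP1-driven luciferase reporter / Amount: 1000 cells per well / Compound: 20 µM, 1% DMSO / Times: 6 h treatment, 37 °C / Detection: luciferase luminescence / Measure: % activation of reporter signal versus tunicamycin and DMSO controls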
HCV NS3 hel inh: inhibitors of HCV NS3 helicase, primary screen, biochemical, Cy5 molecular beacon fluorescence. 290,000 compounds, 0.56% hits. AID 1800, 2009. inhibition, % at 10.9 µM. Hepatitis C virus NS3 helicase. NS3 helicase DNA unwinding;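 active means inhibition above the mean of all tested compounds plus 3 SD, set per campaign, cut at about 35% in these data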
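Control set: DMSO versus 110 µM thioflavine S; Material: NS3 helicase fragment of HCV; Measured by: Cy5 fluorescence at 0 and 60 min, beacon hairpin quenching; Read-out basis: percent inhibition from t60/t0 fluorescence ratio; Times: reaction time 60 min, 25 °C; Repeats: single replicate; Compound dosing: single dose, 10.9 µM nominal final, DMSO 0.8% final.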
CHOP inhibitor: inhibitors of CHOP promoter induction, primary screen, cell-based, unfolded protein response, luciferase reporter; 220,000 compounds, 3.8% hits; AID 2732, 2010; inhibition, % at 10 µM; CHO-K1 CHOP-promoter luciferase, tunicamycin-induced, 15-18 h;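 active means compounds that reduced the stress-induced luciferase reporter signal by more than about 70% of percent inhibition, limit read from the data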
p97 ATPase inh: inhibitors of human p97 ATPase, primary screen, biochemical. recombinant p97 ATPase, Kinase-Glo ATP luminescence, 3 h. AID 1481, 2009. 220,000 compounds, 0.42% hits. inhibition, % at 8 µM; in the data active means inhibition above about 15%
Target sequence (P55072 whole entry, looked up): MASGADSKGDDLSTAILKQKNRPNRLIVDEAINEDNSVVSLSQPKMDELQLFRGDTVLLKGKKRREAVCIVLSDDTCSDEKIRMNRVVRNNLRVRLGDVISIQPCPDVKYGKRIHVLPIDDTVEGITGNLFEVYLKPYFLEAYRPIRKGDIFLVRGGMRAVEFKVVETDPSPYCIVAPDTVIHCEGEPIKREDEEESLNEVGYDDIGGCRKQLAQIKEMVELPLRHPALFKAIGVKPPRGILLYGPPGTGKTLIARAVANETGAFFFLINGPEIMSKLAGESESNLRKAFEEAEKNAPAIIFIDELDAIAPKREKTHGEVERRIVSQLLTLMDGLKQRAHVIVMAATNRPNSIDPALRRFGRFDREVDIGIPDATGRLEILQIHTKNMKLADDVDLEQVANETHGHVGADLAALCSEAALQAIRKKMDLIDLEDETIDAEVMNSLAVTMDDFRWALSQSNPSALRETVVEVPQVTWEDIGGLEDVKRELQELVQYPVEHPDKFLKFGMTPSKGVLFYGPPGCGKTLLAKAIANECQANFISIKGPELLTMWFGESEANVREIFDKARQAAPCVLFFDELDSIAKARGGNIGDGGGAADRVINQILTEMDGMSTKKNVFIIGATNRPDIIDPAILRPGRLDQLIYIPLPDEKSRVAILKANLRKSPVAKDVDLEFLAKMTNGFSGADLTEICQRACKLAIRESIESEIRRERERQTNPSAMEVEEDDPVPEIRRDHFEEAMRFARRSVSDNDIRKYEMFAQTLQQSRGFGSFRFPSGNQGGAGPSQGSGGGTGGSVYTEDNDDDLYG
PfM18AAP inh-2: PfM18AAP inhibitors, malaria aminopeptidase, confirmation, biochemical, QFRET, recombinant enzyme, triplicate. inhibition, % at 7.35 µM. shares compounds with PfM18AAP inh-1. H-Glu-NHMec fluorogenic cleavage. 2,400 compounds, 28% hits;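 active means mean inhibition over replicate wells above the hit cutoff set for the earlier primary screen, cut at about 29% in these data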
CTSL1 counter: cathepsin L1 inhibitors, retest, confirmation, counter-screen for PFM18AAP inhibitor project, biochemical, QFRET, triplicate; shares compounds with PfM18AAP inh-1; purified cathepsin L1, Z-Leu-Arg-MCA fluorescence; inhibition, % at 5.96 µM; 2,400 tested, under 10 active;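 active means average inhibition across replicates above the hit cutoff set in the earlier primary screen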
A number is an active result.

`COc1ccc(CN(C)Cc2c(O)ccc3ccccc23)cc1` gave PfM18AAP inh-1 47, CHOP UPR activ inactive, XBP1 UPR activ inactive, HCV NS3 hel inh inactive, PfM18AAP inh-2 inactive and CTSL1 counter inactive.
Screening O=C(O)C1=C[C@@H](c2ccc3c(c2)OCO3)C[C@@H](OCc2ccc(CO)cc2)O1 returned PfM18AAP inh-1 36, CHOP UPR activ inactive, XBP1 UPR activ inactive, HCV NS3 hel inh inactive, CHOP inhibitor inactive, p97 ATPase inh inactive, PfM18AAP inh-2 inactive and CTSL1 counter inactive.
For Nc1c(Cl)cc(-c2[nH]c3cc(C(=O)NCCO)ccc3c(=O)c2O)cc1Cl the results were PfM18AAP inh-1 40, CHOP UPR activ inactive, XBP1 UPR activ inactive, HCV NS3 hel inh inactive, PfM18AAP inh-2 inactive and CTSL1 counter inactive.
For C/C(=N\NC(=O)COc1ccc(C(C)(C)C)cc1)c1ccc2c(c1)OCCO2 the results were PfM18AAP inh-1 inactive, CHOP UPR activ inactive, XBP1 UPR activ inactive, HCV NS3 hel inh inactive, CHOP inhibitor inactive and p97 ATPase inh inactive.
For COc1ccc(C2Nc3cccc4cccc(c34)N2)cc1Br the results were PfM18AAP inh-1 35, CHOP UPR activ inactive, XBP1 UPR activ inactive, HCV NS3 hel inh inactive, PfM18AAP inh-2 inactive and CTSL1 counter inactive.
Cc1cc(C)nc(SC(C(=O)O)c2ccccc2)n1 (centres undefined) was read as PfM18AAP inh-1 inactive, CHOP UPR activ inactive, XBP1 UPR activ inactive, HCV NS3 hel inh inactive, CHOP inhibitor inactive and p97 ATPase inh inactive.
Cc1nnc(-c2ccc(Oc3ccc(Br)cc3)c([N+](=O)[O-])c2)o1 was read as PfM18AAP inh-1 33, CHOP UPR activ inactive, XBP1 UPR activ inactive, HCV NS3 hel inh inactive, CHOP inhibitor inactive, p97 ATPase inh inactive, PfM18AAP inh-2 inactive and CTSL1 counter inactive.
`Cc1ccc(O)c(NC(=O)C2CCCN2C(=O)OCc2ccccc2)c1` (centres undefined) gave PfM18AAP inh-1 inactive, CHOP UPR activ inactive, XBP1 UPR activ inactive and HCV NS3 hel inh inactive.
`O=c1[nH]cnc2c1cnn2Cc1ccccc1Cl` gave PfM18AAP inh-1 inactive, CHOP UPR activ inactive, XBP1 UPR activ inactive and HCV NS3 hel inh inactive.
Screening Cc1ccc([N+](=O)[O-])cc1-c1[nH]c(-c2ccc(O)c(O)c2)nc1-c1ccccc1 returned PfM18AAP inh-1 73, CHOP UPR activ inactive, XBP1 UPR activ inactive, HCV NS3 hel inh inactive, CHOP inhibitor inactive, p97 ATPase inh inactive, PfM18AAP inh-2 74 and CTSL1 counter inactive.
Screening Cc1ccc(C(=O)N/C(=C/c2ccco2)C(=O)N2CCCCCC2)cc1 returned PfM18AAP inh-1 inactive, CHOP UPR activ inactive, XBP1 UPR activ inactive and HCV NS3 hel inh inactive.
For COc1cc([N+](=O)[O-])ccc1NC(=O)Nn1cnnc1 the results were PfM18AAP inh-1 84, CHOP UPR activ inactive, XBP1 UPR activ inactive, HCV NS3 hel inh inactive, PfM18AAP inh-2 81 and CTSL1 counter inactive.
Screening Cc1cc(Nc2cc(Cl)nc(Sc3ccc(NC(=O)C4CC4)cc3)n2)n[nH]1 returned CHOP UPR activ inactive and XBP1 UPR activ inactive.
For CCCC(=O)Nc1c2c(nc3ccccc13)N(c1ccccc1)CC2 the results were PfM18AAP inh-1 inactive, CHOP UPR activ inactive, XBP1 UPR activ inactive, HCV NS3 hel inh inactive, CHOP inhibitor inactive and p97 ATPase inh inactive.
For Cc1ccc2oc(-c3cccc(N)c3)nc2c1 the results were PfM18AAP inh-1 inactive, CHOP UPR activ inactive, XBP1 UPR activ inactive, HCV NS3 hel inh inactive, CHOP inhibitor inactive and p97 ATPase inh inactive.
For O=C(Nn1cnnc1)c1ccccc1-c1ccccc1 the results were PfM18AAP inh-1 56, CHOP UPR activ inactive, XBP1 UPR activ inactive, HCV NS3 hel inh inactive, CHOP inhibitor inactive, p97 ATPase inh inactive, PfM18AAP inh-2 64 and CTSL1 counter inactive.
CC1(C)Cc2c(c(N3CCOCC3)nc3sc(C(N)=O)c(N)c23)CO1 was read as PfM18AAP inh-1 43, CHOP UPR activ inactive, XBP1 UPR activ inactive, HCV NS3 hel inh inactive, CHOP inhibitor inactive, p97 ATPase inh inactive, PfM18AAP inh-2 inactive and CTSL1 counter inactive.
O=C(C1=NN[C@@H]2C(=O)N(Cc3ccccc3)C(=O)[C@H]12)c1ccc([N+](=O)[O-])cc1 was read as PfM18AAP inh-1 42, CHOP UPR activ inactive, XBP1 UPR activ inactive, HCV NS3 hel inh inactive, CHOP inhibitor inactive, p97 ATPase inh inactive, PfM18AAP inh-2 inactive and CTSL1 counter inactive.
`CC(=O)Nc1ccc(NC(=O)C(C)OC(=O)CNS(=O)(=O)/C=C/c2ccc(C)cc2)cc1` (centres undefined) gave CHOP UPR activ inactive and XBP1 UPR activ inactive.
Screening CN(C(=O)COC(=O)c1cccc(S(=O)(=O)N2CCCCC2)c1)C1CCS(=O)(=O)C1 (centres undefined) returned CHOP UPR activ inactive and XBP1 UPR activ inactive.
For COc1ccc(C(=O)NCc2nnc(SCC(=O)Nc3nnc(C)s3)o2)cc1 the results were PfM18AAP inh-1 35, CHOP UPR activ inactive, XBP1 UPR activ inactive, HCV NS3 hel inh inactive, CHOP inhibitor inactive, p97 ATPase inh inactive, PfM18AAP inh-2 inactive and CTSL1 counter inactive.
`Cc1ccc(/C=N/n2c(-c3ccc(Cl)cc3)n[nH]c2=S)o1` gave PfM18AAP inh-1 32, CHOP UPR activ inactive, XBP1 UPR activ inactive, HCV NS3 hel inh inactive, CHOP inhibitor inactive, p97 ATPase inh inactive, PfM18AAP inh-2 inactive and CTSL1 counter inactive.
CCOC(=O)C1(Cc2cccc(Cl)c2)CCCN(C(=O)CCSC)C1 (centres undefined) was read as PfM18AAP inh-1 inactive, CHOP UPR activ inactive, XBP1 UPR activ inactive and HCV NS3 hel inh inactive.
COc1cc(/C=C2\SC(=O)N(CC(=O)Nc3ccccc3F)C2=O)cc(Cl)c1O was read as PfM18AAP inh-1 inactive, CHOP UPR activ inactive, XBP1 UPR activ inactive and HCV NS3 hel inh inactive.
CC(=O)Nc1ccc(NC(=O)CCCc2ccccc2)cc1 was read as PfM18AAP inh-1 inactive, CHOP UPR activ inactive, XBP1 UPR activ inactive and HCV NS3 hel inh inactive.
`Cc1ccc(S(=O)(=O)Nc2ccccc2C(=O)Nc2nc(-c3ccc(F)cc3)cs2)cc1` gave PfM18AAP inh-1 inactive, CHOP UPR activ inactive, XBP1 UPR activ inactive, HCV NS3 hel inh inactive, CHOP inhibitor inactive and p97 ATPase inh inactive.
